Series [1] has as its system Hepatitis B virus. Briefly: Antiviral activity against Hepatitis B virus-infected human HepG2(2.2.15) cells assessed as inhibition of HBeAg secretion. The format is functional, organism-based. In short, it runs like this:
(§1)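 Secretion of HBsAg and HBeAg by the HBV-producing Hep G2.2.15 line was measured after compound treatment. IC50 is the concentration giving 50% inhibition of antigen secretion. Lamivudine (3TC) served as the positive control. Values are the mean of two independent experiments.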

The test system of series [2] is Hepatitis B virus. Put plainly: Antiviral activity against Hepatitis B virus-infected human HepG2(2.2.15) cells assessed as inhibition of HBsAg secretion. The format is functional, organism-based. In outline:
as §1

Series [3] in a line: Cytotoxicity against human HepG2(2.2.15) cells. The format is cell-based. In outline:
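The CC50, the concentration causing 50% cytotoxicity, was determined in Hep G2.2.15 cells. Values are the mean of two independent experiments.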

Series [4] in a line: Selectivity index, ratio of CC50 for human HepG2(2.2.15) cells to IC50 for Hepatitis B virus-infected human HepG2(2.2.15) cells assessed as inhibition of HBeAg secretion. The class given is functional. In outline:
(§2)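 SI was calculated as CC50/IC50 from Hep G2.2.15 cytotoxicity and from inhibition of HBeAg or HBsAg secretion. The underlying values are means of two independent experiments.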

The nature of series [5]: Selectivity index, ratio of CC50 for human HepG2(2.2.15) cells to IC50 for Hepatitis B virus-infected human HepG2(2.2.15) cells assessed as inhibition of HBsAg secretion. The format is functional. In short, it runs like this: as §2

Structures are written as SMILES.

The values that follow come from ChEMBL document CHEMBL2346644, “Anti-HBV active constituents from Piper longum” (Bioorg Med Chem Lett, 2013).

With `COc1cc(CC/C=C/C(=O)N2CCCCC2)ccc1O`, the half-inhibitory concentration (IC50) was greater than 2700 µM in the series with Hepatitis B virus [1] and 2700 µM with Hepatitis B virus [2]. The same molecule came in with a CC50 in series [3] greater than 2700 µM.

For `CCCCCCCCCCCCCCC/C=C/C=C/C(=O)NCC(C)C`, the entries for the “Ratio CC50/IC50” value in series [4] and in series [5] were 1.5 and 2.7, respectively. For the same molecule, the concentration for half-maximal inhibition (IC50) with Hepatitis B virus [1] is 1070 µM; in the series with Hepatitis B virus [2] it was 580 µM. The molecule also returned a CC50 in series [3] of 1580 µM.

With `O=C1NCC[C@H](O)[C@H]1O`, the half-inhibitory concentration (IC50) in the series on Hepatitis B virus [1] and in the series on Hepatitis B virus [2] was greater than 1220 µM throughout. This molecule also gave a cytotoxic concentration (CC50) in series [3] greater than 1220 µM.

In the case of `O=C(/C=C/CCCC[C@H](O)[C@H](O)c1ccc2c(c1)OCO2)N1CCCCC1` (relative stereo), the “Ratio CC50/IC50” value in series [4] came out at 2; in series [5], 2.5. In addition, the IC50 in the series on Hepatitis B virus [1] was determined as 160 µM; in the series with Hepatitis B virus [2], 130 µM. Besides, the half-maximal cytotoxic concentration (CC50) in series [3] worked out at 320 µM.

Take `O=C(/C=C/CCCC[C@@H](O)[C@H](O)c1ccc2c(c1)OCO2)N1CCCCC1` (relative stereo): the “Ratio CC50/IC50” value in series [4] and in series [5] was 1.9 in each case. For the same molecule, the IC50 in the series with Hepatitis B virus [1] and in the series on Hepatitis B virus [2] was 110 µM throughout. This molecule registered a cytotoxic concentration (CC50) in series [3] of 210 µM.

On to `O=C1C=CCCN1` [5,6-DIHYDRO-2(1H)-PYRIDINONE], for which the 50% inhibitory concentration (IC50) in the series with Hepatitis B virus [1] and in the series with Hepatitis B virus [2] was greater than 14000 µM each time. The 50% cytotoxic concentration (CC50) in series [3] is 9900 µM.

For `CC(C)CNC(=O)/C=C/C=C/CCCCCC/C=C/c1ccc2c(c1)OCO2` [GUINEENSINE], the “Ratio CC50/IC50” value in series [4] and in series [5] was greater than 3 in each case. Besides, the IC50 in the series with Hepatitis B virus [1] and in the series with Hepatitis B virus [2] was less than 50 µM in each case. Moreover, the cytotoxic concentration (CC50) in series [3] was found to be 150 µM.

Consider `Nc1ccn([C@@H]2CS[C@H](CO)O2)c(=O)n1` [LAMIVUDINE], for which the figures for the “Ratio CC50/IC50” value in series [4] and in series [5] were 1 and 1.1, respectively. The results for the IC50 with Hepatitis B virus [1] and in the series on Hepatitis B virus [2] were 30400 µM and 28800 µM, respectively.

On to `CC(CC(=O)O)(CC(=O)O)OC[C@H]1O[C@@H](OC/C=C/c2ccccc2)[C@H](O)[C@@H](O)[C@@H]1O` [LONGUMOSIDE B], for which the IC50 in the series on Hepatitis B virus [1] and in the series with Hepatitis B virus [2] was greater than 3750 µM in each case. For the same molecule, the CC50 in series [3] was greater than 3750 µM.

Turning to `O=C(/C=C/C=C/c1ccc2c(c1)OCO2)N1CCCCC1` [PIPERINE], the “Ratio CC50/IC50” value in series [4] is reported as 16.8; in series [5] it was 15.7. For the same molecule, the half-maximal inhibitory concentration (IC50) with Hepatitis B virus [1] worked out at 140 µM; in the series on Hepatitis B virus [2], 150 µM. Also, the 50% cytotoxic concentration (CC50) in series [3] is 2350 µM.

Turning to `CC(C)CNC(=O)/C=C/C=C/c1ccc2c(c1)OCO2` [PIPERLONGUMININE], the IC50 in the series on Hepatitis B virus [1] and in the series with Hepatitis B virus [2] was greater than 4510 µM in each case. Besides, in series [3], the CC50 was determined as 320 µM.
